ChEMBL document CHEMBL2010803, “Novel NSAID 1-acyl-4-cycloalkyl/arylsemicarbazides and 1-acyl-5-benzyloxy/hydroxy carbamoylcarbazides as potential anticancer agents and antioxidants” (Eur J Med Chem, 2012)
Calls of active or inactive are those of the source. The rule behind the calls is not given here.

What was measured:
Felid alphaherpesvirus 1 = experiment: Antiviral activity against Feline herpesvirus infected in feline CRFK cells assessed as inhibition of virus-induced cytopathic effect at 0.32 to 100 uM; format: functional, organism-based
How it was run: (§1)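 Confluent cell cultures were infected with 100 CCID50 of virus in the presence of test compound at 100, 40, 8, 1.6 and 0.32 μM. Cytopathic effect was scored once it was complete in untreated infected controls.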

NCI-H460 [1] = experiment: Cytostatic activity against human NCI-H460 cells after 72 hrs by MTT assay; format: functional, cell-based; details: NCI-H460, 72 h
How it was run: (§2)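 Monolayers in DMEM with 10% FBS, 2 mM L-glutamine and penicillin/streptomycin, 37 °C, 5% CO2. Seeded at 1–3 × 10^4 cells/ml, then compound added in tenfold dilutions (10⁻⁸–10⁻⁴ M) for 72 h. MTT read at 570 nm; percent growth taken against time-zero and untreated controls. IC50 by linear regression; quadruplicate, at least two experiments.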

HaCaT [2] = experiment: Selectivity ratio of IC50 for human HaCaT cells to IC50 for human CEM cells
Human alphaherpesvirus 1 = experiment: Antiviral activity against HSV1 KOS infected in human lung fibroblast assessed as inhibition of virus-induced cytopathic effect at 0.32 to 100 uM; format: functional, organism-based; how it was run: as §1
Influenza A virus [3] = experiment: Antiviral activity against Influenza A virus H1N1 infected in MDCK cells assessed as inhibition of virus-induced cytopathic effect at 0.32 to 100 uM; format: functional, organism-based
How it was run: (§3)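 Confluent MDCK monolayers were infected in the presence of the compound at 100, 40, 8, 1.6 and 0.32 μM. Viral cytopathicity was scored once it was complete in untreated infected control cultures.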

[4] = tested on: Mammalian orthoreovirus 1; experiment: Antiviral activity against Reovirus-1 infected in african green monkey Vero cells assessed as inhibition of virus-induced cytopathic effect at 0.32 to 100 uM; format: functional, organism-based; how it was run: as §1
[5] = tested on: Human immunodeficiency virus 2; experiment: Antiviral activity against HIV2 ROD infected in human CEM cells assessed as inhibition of virus-induced CEM giant cell formation at 0.32 to 100 uM after 4 days; format: functional, organism-based; details: ISOLATE ROD, CCRF-CEM
How it was run: (§4)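 CEM cells (~3 × 10^5 cells/cm³) exposed to 100 CCID50/ml of virus and seeded into wells holding compound dilutions. Incubated 4 days at 37 °C, then giant cell formation examined microscopically.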

[6] = tested on: Respiratory syncytial virus; experiment: Antiviral activity against RSV infected in human cervix carcinoma cells assessed as inhibition of virus-induced cytopathic effect at 0.32 to 100 uM; format: functional, organism-based; how it was run: as §1
CCRF-CEM = experiment: Cytostatic activity against human CEM cells after 3 days by coulter counter analysis; format: functional, cell-based; details: 72 h
How it was run: (§5)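 300,000–500,000 cells/ml mixed 1:1 with compound dilutions and incubated at 37 °C for 2 days (L1210) or 3 days (CEM, HeLa). Cell number counted with a Coulter counter; HeLa trypsinized before counting.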

HeLa [7] = experiment: Selectivity ratio of IC50 for human HaCaT cells to IC50 for human HeLa cells
Punta Toro virus = experiment: Antiviral activity against Punta Toro virus infected in african green monkey Vero cells assessed as inhibition of virus-induced cytopathic effect at 0.32 to 100 uM; format: functional, organism-based; how it was run: as §1
Coxsackievirus B4 [8] = experiment: Antiviral activity against Coxsackievirus B4 infected in human cervix carcinoma cells assessed as inhibition of virus-induced cytopathic effect at 0.32 to 100 uM; format: functional, organism-based; how it was run: as §1
HeLa [9] = experiment: Cytostatic activity against human HeLa cells after 3 days by coulter counter analysis; format: functional, cell-based; details: 72 h; how it was run: as §5
HaCaT [10] = experiment: Selectivity ratio of IC50 for human HaCaT cells to IC50 for human HCT116 cells
[11] = tested on: Vesicular stomatitis virus; experiment: Antiviral activity against Vesicular stomatitis virus infected in human cervix carcinoma cells assessed as inhibition of virus-induced cytopathic effect at 0.32 to 100 uM; format: functional, organism-based
How it was run: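 Confluent human cervix carcinoma (HeLa) cultures received 100 CCID50 of VSV together with the compound at 100, 40, 8, 1.6 or 0.32 μM. Cytopathicity was read at the point of full CPE in infected, untreated control wells.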

Human alphaherpesvirus 2 = experiment: Antiviral activity against HSV2 G infected in human lung fibroblast assessed as inhibition of virus-induced cytopathic effect at 0.32 to 100 uM; format: functional, organism-based; details: strain G; how it was run: as §1
L1210 [12] = experiment: Cytostatic activity against mouse L1210 cells after 2 days by coulter counter analysis; format: functional, cell-based; details: L1210, 48 h; how it was run: as §5
HCT-116 = experiment: Cytostatic activity against human HCT116 cells after 72 hrs by MTT assay; format: functional, cell-based; details: HCT-116, 72 h; how it was run: as §2
Vaccinia virus = experiment: Antiviral activity against Vaccinia virus infected in human lung fibroblast assessed as inhibition of virus-induced cytopathic effect at 0.32 to 100 uM; format: functional, organism-based; details: Orthopoxvirus vaccinia
MCF7 [13] = experiment: Cytostatic activity against human MCF7 cells after 72 hrs by MTT assay; format: functional, cell-based; details: MCF7, 72 h; how it was run: as §2
Influenza B virus = experiment: Antiviral activity against Influenza B virus infected in MDCK cells assessed as inhibition of virus-induced cytopathic effect at 0.32 to 100 uM; format: functional, organism-based; how it was run: as §3
MCF7 [14] = experiment: Selectivity ratio of IC50 for human HaCaT cells to IC50 for human MCF7 cells
[15] = tested on: Human immunodeficiency virus 1; experiment: Antiviral activity against HIV1 3B infected in human CEM cells assessed as inhibition of virus-induced CEM giant cell formation at 0.32 to 100 uM after 4 days; format: functional, organism-based; details: CCRF-CEM; how it was run: as §4
NCI-H460 [16] = experiment: Selectivity ratio of IC50 for human HaCaT cells to IC50 for human NCI-H460 cells
HaCaT [17] = experiment: Cytostatic activity against human HaCaT cells after 72 hrs by MTT assay; format: ADME, cell-based; how it was run: as §2
[18] = tested on: Radical scavenging activity; experiment: Antioxidant activity assessed as DPPH free radical scavenging activity at 100 uM after 60 mins by spectrophotometric analysis; format: functional
How it was run: (§6)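 0.05 mM DPPH in absolute ethanol mixed with an equal volume of compound in DMSO (final 100 μM). Shaken and left 20 or 60 min, then absorbance read at 517 nm and percent activity calculated. Three replicates, averaged.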

Feline coronavirus = experiment: Antiviral activity against Feline coronavirus infected in feline CRFK cells assessed as inhibition of virus-induced cytopathic effect at 0.32 to 100 uM; format: functional, organism-based; how it was run: as §1
Glycine max = experiment: Inhibition of soybean LOX assessed as conversion of sodium linoleate to 13- hydroperoxylinoleic acid at 100 uM
[19] = tested on: Radical scavenging activity; experiment: Antioxidant activity assessed as DPPH free radical scavenging activity at 100 uM after 20 mins by spectrophotometric analysis; format: functional; how it was run: as §6
Sindbis virus = experiment: Antiviral activity against Sindbis virus infected in african green monkey Vero cells assessed as inhibition of virus-induced cytopathic effect at 0.32 to 100 uM; format: functional, organism-based; how it was run: as §1
Coxsackievirus B4 [20] = experiment: Antiviral activity against Coxsackievirus B4 infected in african green monkey Vero cells assessed as inhibition of virus-induced cytopathic effect at 0.32 to 100 uM; format: functional, organism-based; how it was run: as §1
[21] = Inhibition of soybean LOX assessed as conversion of sodium linoleate to 13- hydroperoxylinoleic acid; design: species or system Glycine max
[22] = tested on: Vesicular stomatitis virus; experiment: Antiviral activity against VSV infected in human lung fibroblast assessed as inhibition of virus-induced cytopathic effect at 0.32 to 100 uM; format: functional, organism-based
L1210 [23] = experiment: Selectivity ratio of IC50 for human HaCaT cells to IC50 for mouse L1210 cells
Influenza A virus [24] = experiment: Antiviral activity against Influenza A virus H3N2 infected in MDCK cells assessed as inhibition of virus-induced cytopathic effect at 0.32 to 100 uM; format: functional, organism-based; how it was run: as §3
[25] = Antioxidant activity assessed as inhibition of AAPH-induced linoleic acid lipid peroxidation by measuring conjugated diene hydroperoxide level; format: functional; design: concentration or dose not given beside the values; details: dose or concentration not given here
How it was run: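 Linoleic acid sodium salt (10 μL of 16 mM) in 0.05 M phosphate buffer pH 7.4 at 37 °C. Oxidation started under air with 50 μL of 40 mM AAPH. Conjugated diene hydroperoxide formation followed as absorbance rise at 234 nm; control contains the same DMSO level. At least triplicate.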

Human respirovirus 3 = experiment: Antiviral activity against Parainfluenza virus 3 infected in african green monkey Vero cells assessed as inhibition of virus-induced cytopathic effect at 0.32 to 100 uM; format: functional, organism-based; how it was run: as §1

Row | SMILES | inhibition (Felid alphaherpesvirus 1) | IC50 (NCI-H460 [1]) [µM] | inhibition (Human alphaherpesvirus 1) | inhibition (Influenza A virus [3]) | inhibition [4] | inhibition [5] | inhibition [6] | IC50 (CCRF-CEM) [µM] | inhibition (Punta Toro virus) | inhibition (Coxsackievirus B4 [8]) | inhibition [11] | inhibition (Human alphaherpesvirus 2) | IC50 (L1210 [12]) [µM] | IC50 (HCT-116) [µM] | inhibition (Vaccinia virus) | IC50 (MCF7 [13]) [µM] | inhibition (Influenza B virus) | inhibition [15] | IC50 (HaCaT [17]) [µM] | Activity [18] [%] | other results
1 | CC(C(=O)NNC(=O)NC(c1ccccc1)c1ccccc1)c1cccc(Oc2ccccc2)c1 (centres undefined) | inactive | 3 | inactive | inactive | inactive | inactive | inactive | 11 | inactive | inactive | inactive | inactive | 15 | 5 | inactive | 7 | inactive | inactive | 10 | 4 | Ratio IC50 (HaCaT [2]): 2; Ratio IC50 (HeLa [7]): 2; IC50 (HeLa [9]): 5.7 µM; Ratio IC50 (HaCaT [10]): 2; Ratio IC50 (MCF7 [14]): 2; Ratio IC50 (NCI-H460 [16]): 2; inhibition (Feline coronavirus): inactive; inhibition (Glycine max): 81%; Activity [19]: 2%; inhibition (Sindbis virus): inactive; inhibition (Coxsackievirus B4 [20]): inactive; IC50 [21]: 60 µM; inhibition [22]: inactive; Ratio IC50 (L1210 [23]): 2; inhibition (Influenza A virus [24]): inactive; inhibition [25]: 99%; inhibition (Human respirovirus 3): inactive
2 | CC(C(=O)NNC(=O)NCCc1ccccc1)c1cccc(Oc2ccccc2)c1 (centres undefined) | inactive | 22 | inactive | inactive | inactive | inactive | inactive | 71 | inactive | inactive | inactive | inactive | 53 | 18 | inactive | 19 | inactive | inactive | 15 | 7 | IC50 (HeLa [9]): 64 µM; inhibition (Feline coronavirus): inactive; inhibition (Glycine max): 20%; Activity [19]: 4%; inhibition (Sindbis virus): inactive; inhibition (Coxsackievirus B4 [20]): inactive; inhibition [22]: inactive; inhibition (Influenza A virus [24]): inactive; inhibition [25]: 51%; inhibition (Human respirovirus 3): inactive
3 | CC(C(=O)NNC(=O)NCc1ccccc1)c1cccc(Oc2ccccc2)c1 (centres undefined) | inactive | 19 | inactive | inactive | inactive | inactive | inactive | 72 | inactive | inactive | inactive | inactive | 63 | 27 | inactive | 17 | inactive | inactive | 46 | 24 | inhibition (Feline coronavirus): inactive; inhibition (Glycine max): 68%; Activity [19]: 22%; inhibition (Sindbis virus): inactive; inhibition (Coxsackievirus B4 [20]): inactive; IC50 [21]: 75 µM; inhibition [22]: inactive; inhibition (Influenza A virus [24]): inactive; inhibition [25]: 11%; inhibition (Human respirovirus 3): inactive
4 | CC(C(=O)NNC(=O)NC(c1ccccc1)c1ccccc1)c1cccc(Cc2ccccc2)c1 (centres undefined) | inactive | 4 | inactive | inactive | inactive | inactive | inactive | 15 | inactive | inactive | inactive | inactive | 19 | 8 | inactive | 5 | inactive | inactive | 11 | 9 | Ratio IC50 (HaCaT [2]): 2; Ratio IC50 (HeLa [7]): 2; IC50 (HeLa [9]): 5 µM; Ratio IC50 (HaCaT [10]): 2; Ratio IC50 (MCF7 [14]): 2; Ratio IC50 (NCI-H460 [16]): 2; inhibition (Feline coronavirus): inactive; inhibition (Glycine max): 96%; Activity [19]: 4%; inhibition (Sindbis virus): inactive; inhibition (Coxsackievirus B4 [20]): inactive; IC50 [21]: 51.5 µM; inhibition [22]: inactive; Ratio IC50 (L1210 [23]): 2; inhibition (Influenza A virus [24]): inactive; inhibition [25]: 88%; inhibition (Human respirovirus 3): inactive
5 | CC(C(=O)NNC(=O)NC1CCCCC1)c1cccc(Oc2ccccc2)c1 (centres undefined) | inactive | 24 | inactive | inactive | inactive | inactive | inactive | 53 | inactive | inactive | inactive | inactive | 35 | 22 | inactive | 17 | inactive | inactive | 19 | 22 | IC50 (HeLa [9]): 48 µM; inhibition (Feline coronavirus): inactive; inhibition (Glycine max): 13%; Activity [19]: 19%; inhibition (Sindbis virus): inactive; inhibition (Coxsackievirus B4 [20]): inactive; inhibition [22]: inactive; inhibition (Influenza A virus [24]): inactive; inhibition [25]: 63%; inhibition (Human respirovirus 3): inactive
